# Screening data as filed in PubChem.
# Sampled rows, rich in hits. Any-hit rate of the full collection: about 2.9%.
# SENP8 block-1 = blocks human SENP8 cleavage of Nedd8 substrate. Q96LD8. recombinant SENP8, Nedd8 substrate fluorescence. inhibition, % at 20 µM. actives 0.64% (n = 360,000). AID 602440; in the data active means inhibition mostly above about 40%, no sharp cut-off; inactive means mostly below about 27%
# Target sequence (Q96LD8 whole entry, looked up): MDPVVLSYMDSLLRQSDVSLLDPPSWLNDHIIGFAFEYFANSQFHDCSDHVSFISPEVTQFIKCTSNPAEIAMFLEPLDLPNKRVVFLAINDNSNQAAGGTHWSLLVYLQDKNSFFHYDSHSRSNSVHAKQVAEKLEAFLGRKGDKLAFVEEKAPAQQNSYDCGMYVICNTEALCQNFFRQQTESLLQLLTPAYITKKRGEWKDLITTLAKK
# SENP1 inh = blocks the human SENP1 SUMO protease catalytic domain. Q9P0U3. recombinant SENP1 catalytic domain, CyPet-SUMO1-YPet FRET cleavage. inhibition, % at 10 µM. actives 0.21% (n = 360,000);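 active means inhibition at least 30% at 10 µM, raw YFP signal under a set limit, fluorescence ratio 0.5 to 1.5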;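 further: 0% = enzyme with DMSO and 100% = no enzyme wells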
# Target sequence (Q9P0U3 419-644 limits assumed): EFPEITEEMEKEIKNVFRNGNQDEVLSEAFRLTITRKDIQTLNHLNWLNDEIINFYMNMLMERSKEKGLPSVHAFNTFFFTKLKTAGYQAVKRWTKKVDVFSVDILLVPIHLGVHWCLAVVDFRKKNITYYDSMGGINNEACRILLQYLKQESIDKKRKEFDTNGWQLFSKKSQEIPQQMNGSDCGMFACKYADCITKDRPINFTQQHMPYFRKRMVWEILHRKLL
#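 Test system: human SENP1 catalytic domain; medium: Tris pH 8 buffer plus EDTA, NaCl, BME, BSA, NP40, catalase; incubation: 50 min reaction at room temperature; technique: FRET, CFP and YFP emission; controls: no-enzyme low control and enzyme-plus-DMSO high control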
# SENP7 inh = inhibitors of human SENP7 protease; Q9BQF6; recombinant SENP7, Z-RLRGG-aminoluciferin luminescence, 40 min; inhibition, % at 5 µM; actives 1.5% (n = 330,000); AID 434973;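 active means inhibition above about 50% at the single test dose, limit read from the data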;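 further: plate controls were DMSO with enzyme for no effect and no enzyme buffer wells for full effect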
# Apaf-1 inh = inhibitors of human Apaf-1 apoptosome | O14727 | reconstituted apoptosome caspase-3 activity, DEVD-Rh110 fluorescence | inhibition, % at 20 µM | actives 0.71% (n = 330,000) | AID 489030; active means inhibition of at least 40% at 20 µM;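 further: plate controls were DMSO wells for no effect and DEVD-CHO caspase inhibitor wells for full effect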
#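 detection = Rh110 fluorescence intensity | test system = biochemical Apaf-1 apoptosome reconstitution | also added = cytochrome c and DEVD-Rh110 substrate | schedule = 30 min plus 50 min, RT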
# SENP6 inh = inhibitors of human SENP6 protease; Q9GZR1; Recombinant SENP6 catalytic domain, aminoluciferin luminescence; inhibition, % at 10 µM; actives 1.8% (n = 330,000);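 active means inhibition above about 50% at the single tested dose, limit read from the data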;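 further: plate controls were DMSO wells with enzyme for no effect and DMSO wells lacking enzyme for full effect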
# SENP8 block-2 = SENP8 protease inhibition; Q96LD8; purified SENP8, Z-RLRGG-aminoluciferin cleavage, luminescence; inhibition, % at 10 µM; actives 1.2% (n = 330,000); in the data active means inhibition above about 50%
# SENP8 conf = human SENP8 inhibition, confirmed. shares compounds with SENP7 inh. Recombinant SENP8, Z-RLRGG-aminoluciferin luminescence, 60 min. inhibition, % at 12.5 µM. actives 40% (n = 6,200);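 active means mean inhibition across replicates above about 50%, limit read from the data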
# SENP6 confirm = human SENP6 inhibition, confirmed; actives 58% (n = 6,200); inhibition, % at 12.5 µM; shares compounds with SENP7 inh; recombinant SENP6, Z-RLRGG-aminoluciferin luminescence; AID 488915
# SENP7 conf = confirmation of human SENP7 protease inhibitors. shares compounds with SENP7 inh. recombinant SENP7, Z-RLRGG-aminoluciferin luminescence, 40 min. inhibition, % at 12.5 µM. actives 69% (n = 6,200). AID 488917
# Casp3 select = selectivity test for SENP inhibitors: human caspase-3 inhibition. inhibition, % at 12.5 µM. shares compounds with SENP7 inh. AID 488918. actives 60% (n = 6,200). purified caspase-3, Z-DEVD-aminoluciferin luminescence, 60 min;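 active means mean inhibition above about 50%, limit read from the data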;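 further: plate controls were enzyme with DMSO for no effect and wells without caspase-3 for full effect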
# Target sequence (P42574 28-227 limits assumed): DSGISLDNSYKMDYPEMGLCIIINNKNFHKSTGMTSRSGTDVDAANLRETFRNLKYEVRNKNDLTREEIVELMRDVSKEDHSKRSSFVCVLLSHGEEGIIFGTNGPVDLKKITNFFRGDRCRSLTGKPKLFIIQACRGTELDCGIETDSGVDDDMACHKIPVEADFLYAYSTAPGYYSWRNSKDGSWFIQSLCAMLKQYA
# SENP luc ctr = interferes with luciferase luminescence in SENP counter-screen. inhibition, % at 12.5 µM. Pre-incubated SENP8/Z-RLRGG-aminoluciferin, luciferase luminescence interference. shares compounds with SENP7 inh. actives 39% (n = 6,200). AID 488919;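 active means mean inhibition above about 50% when retested at one dose, limit read from the data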;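 further: plate controls were DMSO wells with completed reaction for no effect and substrate without enzyme for full effect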
# Numbers without * were called inactive; nt = not tested or not shown.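 How the source made its calls, unless noted: active means mean inhibition above about 50% in the one-dose retest (limit read from the data); inactive means the rest.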
SMILES,SENP8 block-1,SENP1 inh,SENP7 inh,Apaf-1 inh,SENP6 inh,SENP8 block-2,SENP8 conf,SENP6 confirm,SENP7 conf,Casp3 select,SENP luc ctr
Cc1nc2ccccc2c2c1C(=O)NC2=O,nt,nt,-4,-4,-1,-8,nt,nt,nt,nt,nt
Cc1ccc(NC(=O)Nc2ccc(F)c(Cl)c2)cc1,24,3,34,-8,0,1,nt,nt,nt,nt,nt
CN(C)C(=O)c1nc2ccccc2s1,13,1,14,-3,-18,1,nt,nt,nt,nt,nt
O=C(CNC(=O)c1ccccc1Cl)NCCc1cccs1,11,-5,5,-2,-11,0,nt,nt,nt,nt,nt
O=C(O)c1ccc(N/N=C/c2c(F)cccc2Cl)cc1,-12,-2,98*,2,97*,96*,100*,101*,104*,96*,99*
CC(c1ccccc1)N1C(=O)c2ccc(C(=O)Nc3ccccc3C(=O)O)cc2C1=O (centres undefined),6,-2,21,4,70*,68*,76*,71*,85*,41,77*
CCCCCC(=C/c1ccccc1)/C=N/Nc1ccc(S(=O)(=O)N2CCOCC2)cc1[N+](=O)[O-],38,4,nt,nt,nt,nt,nt,nt,nt,nt,nt
CCc1cnc(Nc2nc(C(N)c3ccccc3Cl)cs2)nc1 (centres undefined),2,-1,nt,nt,nt,nt,nt,nt,nt,nt,nt
CN(C)c1ccc(/C=N/NC(=O)C(=O)N2CCCCCC2)cc1,-67,-1,8,0,-12,86*,4,9,14,3,5
CC1(C(=O)NCc2ccccc2)CSCC(=O)N1CCc1c[nH]c2ccccc12 (centres undefined),0,-2,nt,nt,nt,nt,nt,nt,nt,nt,nt
O=c1oc(Nc2ccccc2F)nc2ccccc12,-139,3,42,-3,76*,54*,4,99*,103*,99*,98*
Fc1cccc(NC(=S)N2CCc3ccccc32)c1,6,4,2,4,57*,10,12,2,10,3,17
CN1CCCN(C(=O)CNC(=O)c2ccccc2Br)CC1,-6,-1,-12,11,-15,-6,nt,nt,nt,nt,nt
O=C(C(=O)N1CCN(C(=O)OCc2ccccc2)CC1)c1cccs1,11,-1,nt,nt,nt,nt,nt,nt,nt,nt,nt
O=C(Nc1ccc(OC(F)F)c(Cl)c1)c1cccc(OC(F)F)c1,18,-1,27,11,62*,15,52*,48,76*,12,65*
CC(C)=CCC[C@H](C)C[C@@H]1Cc2[nH][nH]c(=O)c2[C@H](c2ccc(F)cc2)O1,23,0,nt,nt,nt,nt,nt,nt,nt,nt,nt
COc1ccc(NC(=O)c2cccc(S(=O)(=O)Nc3ccc(Br)cc3)c2)cn1,31,1,4,6,-1,-11,nt,nt,nt,nt,nt
CCCN(C(=O)C1=COCCO1)c1c(N)n(Cc2ccccc2)c(=O)[nH]c1=O,-7,-1,8,-21,-11,-3,nt,nt,nt,nt,nt
O=C(NNC(=O)c1ccccc1[N+](=O)[O-])c1cnccn1,18,2,82*,-6,-7,0,-9,-6,-5,7,1
Cn1cnc([N+](=O)[O-])c1Cl,22,-1,1,-12,-21,3,nt,nt,nt,nt,nt
COc1ccccc1N1CCN(S(=O)(=O)CCNC(=O)c2ccc(Br)o2)CC1,15,1,-2,0,-4,1,nt,nt,nt,nt,nt
COc1ccc(OCC(=O)Nc2nccs2)cc1,13,0,83*,2,26,62*,78*,79*,95*,93*,79*
O=C(Nc1ccc(C2SCCS2)cc1)c1ccccc1,-9,-1,92*,-23,50,53*,2,2,28,23,7
Cc1cccc(NC(=O)c2cc3ccccc3oc2=O)c1,12,2,97*,-4,88*,64*,-6,9,7,18,10
c1ccc(-c2cn3nc(-c4ccccc4)sc3n2)cc1,-34,3,93*,-27,-5,85*,-8,3,15,7,-1
SMILES,SENP8 block-1,SENP1 inh,SENP7 inh,Apaf-1 inh,SENP6 inh,SENP8 block-2,SENP8 conf,SENP6 confirm,SENP7 conf,Casp3 select,SENP luc ctr
CC1(C(=O)O)CCCN1C(=O)c1cccc2ccccc12 (centres undefined),10,1,nt,nt,nt,nt,nt,nt,nt,nt,nt
CCCN1C(=O)/C(=c2\s/c(=C3\C=Cc4ccccc4N3CC)c(=O)n2-c2ccccc2)SC1=S,nt,nt,7,-10,-6,0,nt,nt,nt,nt,nt
Cc1occc1C(=O)Nc1cccc(C(=O)O)c1,8,0,96*,-18,96*,91*,95*,95*,101*,72*,93*
O=C(CC1C(=O)NC2CCCCC2N1C(=O)c1ccc(F)cc1)Nc1ccccc1 (centres undefined),2,0,1,-14,-14,3,nt,nt,nt,nt,nt
CCCCN1C=CC(=C2C(=O)c3ccccc3C2=O)C=C1,12,23,78*,3,92*,89*,-2,92*,100*,95*,41
CCCn1cnnc1CNC(=O)C1CCC(=O)N(CCc2ccc(OC)cc2)C1 (centres undefined),18,2,2,5,2,-4,nt,nt,nt,nt,nt
Cc1cc(C(=O)COC(=O)c2ccccc2O)c(C)n1Cc1cccs1,-8,0,95*,-3,92*,93*,93*,98*,101*,93*,51*
Cc1ccc(Cl)cc1NC(=O)C1CCCN(S(C)(=O)=O)C1 (centres undefined),24,0,5,-3,9,-6,nt,nt,nt,nt,nt
CCOC(=O)CSC1=NC(=O)/C(=C/c2ccc(OC)cc2)S1,12,-15,29,-8,77*,33,7,5,5,27,30
O=c1cc(-c2ccccc2)[nH]n1-c1ccccc1,-216,-1,nt,nt,nt,nt,nt,nt,nt,nt,nt
Cc1nc2cc(NC(=O)Nc3cccc4ccccc34)ccc2n1C,-131,-1,80*,-2,39,26,19,21,74*,71*,9
CNC(=O)CN1C(=O)c2cccc3cccc1c23,-205,-15,-7,-7,-5,23,nt,nt,nt,nt,nt
